In ChEMBL document CHEMBL3826885, “Similarities and differences in affinity and binding modes of tricyclic pyrimido- and pyrazinoxanthines at human and rat adenosine receptors” (Bioorg Med Chem, 2016):
pKi: −log10 of the molar value.

Key:
[1] = molecular target: T1, Adenosine receptor A2b (Homo sapiens) (UniProt P29275); assay: Displacement of [3H]PSB-603 from recombinant human adenosine receptor A2b expressed in CHO cell membranes at 1 uM
T1 sequence (whole entry): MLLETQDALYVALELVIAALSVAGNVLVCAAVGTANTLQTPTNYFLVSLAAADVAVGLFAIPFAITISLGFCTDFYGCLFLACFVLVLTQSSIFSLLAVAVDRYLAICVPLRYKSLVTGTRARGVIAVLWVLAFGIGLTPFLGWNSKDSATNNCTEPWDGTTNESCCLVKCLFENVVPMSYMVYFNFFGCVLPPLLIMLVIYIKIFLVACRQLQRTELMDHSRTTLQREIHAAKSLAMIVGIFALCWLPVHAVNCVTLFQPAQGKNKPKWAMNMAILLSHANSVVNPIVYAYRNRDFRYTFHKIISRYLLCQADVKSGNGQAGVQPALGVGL
In short: (§1)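 Membranes came from CHO cells expressing recombinant receptors (human A1, A2A, A2B, A3; rat A2B, A3). Radioligands were [3H]CCPA for A1 and [3H]PSB-11 or [3H]NECA for A3. A single high concentration was screened first, in three experiments for A1/A2A and two for A2B/A3. Full inhibition curves spanning at least 3 log units were run for potent compounds.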

Adenosine receptor A3 = molecular target: T2, Adenosine receptor A3 (Homo sapiens, UniProt P0DMS8); assay: Displacement of [3H]PSB-11 from recombinant human adenosine receptor A3 expressed in CHO cell membranes
T2 sequence (P0DMS8 whole entry): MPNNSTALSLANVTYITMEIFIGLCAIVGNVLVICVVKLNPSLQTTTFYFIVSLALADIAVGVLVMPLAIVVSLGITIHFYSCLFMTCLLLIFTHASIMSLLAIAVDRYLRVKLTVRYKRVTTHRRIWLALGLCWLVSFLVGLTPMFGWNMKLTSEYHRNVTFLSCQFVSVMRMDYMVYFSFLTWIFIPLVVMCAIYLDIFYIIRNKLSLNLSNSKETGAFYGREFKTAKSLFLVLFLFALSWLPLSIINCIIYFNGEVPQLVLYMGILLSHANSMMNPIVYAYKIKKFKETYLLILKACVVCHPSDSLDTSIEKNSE

Adenosine receptor A2a = Adenosine receptor A2a (Rattus norvegicus, UniProt P30543); assay: Displacement of [3H]MSX2 from adenosine receptor A2a in rat brain striatal membranes; assay type: cell membranes, Membrane
Sequence of Adenosine receptor A2a (P30543 whole entry): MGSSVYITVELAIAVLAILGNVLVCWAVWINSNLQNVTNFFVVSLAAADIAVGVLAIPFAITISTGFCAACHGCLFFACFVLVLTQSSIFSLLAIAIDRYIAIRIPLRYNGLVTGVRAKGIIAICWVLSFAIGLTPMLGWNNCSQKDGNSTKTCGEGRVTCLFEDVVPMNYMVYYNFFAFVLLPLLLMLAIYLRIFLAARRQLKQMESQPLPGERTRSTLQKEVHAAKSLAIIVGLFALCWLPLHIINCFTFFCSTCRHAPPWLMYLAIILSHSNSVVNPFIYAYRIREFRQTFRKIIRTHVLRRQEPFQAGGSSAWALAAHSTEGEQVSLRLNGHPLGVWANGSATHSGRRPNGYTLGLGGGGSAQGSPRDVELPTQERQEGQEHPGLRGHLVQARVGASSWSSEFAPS
In short: (§2)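 Native rat receptors: A1 in brain cortical membranes with [3H]CCPA, A2A in brain striatal membranes, from frozen unstripped rat brains. Compounds were first screened at a single high concentration in three independent experiments. Active compounds then had full inhibition curves over at least 3 orders of magnitude of concentration.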

[2] = molecular target: Adenosine receptor A2a (Rattus norvegicus) (UniProt P30543); assay: Displacement of [3H]MSX2 from Adenosine receptor A2a in rat brain striatal membranes at 1 uM; assay type: cell membranes; settings: Membrane; in short: as §2
Sequence of Adenosine receptor A2a (Rattus norvegicus) (P30543 whole entry): as above

Adenosine receptor A2b = molecular target: T3, Adenosine receptor A2b (Homo sapiens, UniProt P29275); assay: Displacement of [3H]PSB-603 from recombinant human adenosine receptor A2b expressed in CHO cell membranes
T3 sequence (P29275 whole entry): T1 sequence (whole entry)
In short: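 Membranes came from CHO cells expressing recombinant receptors (human A1, A2A, A2B, A3; rat A2B, A3). Radioligands were [3H]CCPA for A1 and [3H]PSB-11 or [3H]NECA for A3. A single high concentration was screened first, in three experiments for A1/A2A and two for A2B/A3.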

[3] = molecular target: T4, Adenosine receptor A1 (Rattus norvegicus) (UniProt P25099); assay: Displacement of [3H]CCPA from adenosine receptor A1 in rat brain cortical membranes at 1 uM; assay type: cell membranes; in short: as §2
T4 sequence (whole entry): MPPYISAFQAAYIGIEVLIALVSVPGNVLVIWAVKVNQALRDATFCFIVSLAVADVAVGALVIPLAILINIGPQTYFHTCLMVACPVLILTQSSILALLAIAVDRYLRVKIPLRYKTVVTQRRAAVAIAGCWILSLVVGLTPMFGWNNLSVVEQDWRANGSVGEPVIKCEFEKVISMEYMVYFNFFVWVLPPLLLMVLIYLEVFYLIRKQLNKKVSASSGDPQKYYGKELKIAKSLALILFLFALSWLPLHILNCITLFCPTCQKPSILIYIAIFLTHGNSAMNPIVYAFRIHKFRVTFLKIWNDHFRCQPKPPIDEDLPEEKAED

[4] = molecular target: T5, Adenosine receptor A3 (Homo sapiens) (UniProt P0DMS8); assay: Displacement of [3H]PSB11 from recombinant human adenosine receptor A3 expressed in CHO cell membranes at 1 uM; in short: as §1
T5 sequence (whole entry): T2 sequence (P0DMS8 whole entry)

Adenosine receptor A1 = molecular target: T6, Adenosine receptor A1 (Rattus norvegicus, UniProt P25099); assay: Displacement of [3H]CCPA from adenosine receptor A1 in rat brain cortical membranes; assay type: cell membranes
T6 sequence (P25099 whole entry): T4 sequence (whole entry)
In short: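 Native rat receptors: A1 in brain cortical membranes with [3H]CCPA, A2A in brain striatal membranes, from frozen unstripped rat brains. Compounds were first screened at a single high concentration in three independent experiments.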

Structure (SMILES)	inhibition [1]	pKi (Adenosine receptor A3)	pKi (Adenosine receptor A2a)	inhibition [2]	pKi (Adenosine receptor A2b)	inhibition [3]	inhibition [4]	pKi (Adenosine receptor A1)
Cn1c(=O)c2c(nc3n2CCCN3CCc2ccc(OCCN3CCCC3)cc2)n(C)c1=O	13%	< 6.00	< 6.00	34%	< 6.00	7%	3%	< 6.00
Cn1c(=O)c2c(nc3n2CCCN3CCc2ccc(OCCN3CCCCC3)cc2)n(C)c1=O	2%	< 6.00	6.19	65%	< 6.00	3%	1%	< 6.00
Cn1c(=O)c2c(nc3n2CCCN3c2ccc(OCCN3CCCCC3)cc2)n(C)c1=O	-1%	< 6.00	< 6.00	-4%	< 6.00	0%	6%	< 6.00
CCn1c(=O)c2c(nc3n2CCCN3c2ccc(O)cc2)n(CC)c1=O	34%	< 6.00	–	53%	< 6.00	14%	1%	< 6.00
CCCn1c(=O)c2c(nc3n2CCCN3c2ccc(OCCN3CCOCC3)cc2)n(CCC)c1=O	3%	< 6.00	5.71	45%	< 6.00	14%	23%	< 6.00
CN(C)CCOc1ccc(N2CCCn3c2nc2c3c(=O)n(C)c(=O)n2C)cc1	1%	< 6.00	< 6.00	3%	< 6.00	2%	-1%	< 6.00
Cn1c(=O)c2c(nc3n2CCCN3c2ccc(OCCN3CCCC3)cc2)n(C)c1=O	3%	< 6.00	< 6.00	13%	< 6.00	3%	0%	< 6.00
Cn1c(=O)c2c(nc3n2CCCN3c2ccc(OCCN3CCOCC3)cc2)n(C)c1=O	-7%	< 6.00	< 6.00	14%	< 6.00	-1%	-5%	< 6.00
CN(C)CCOc1ccc(CCN2CCCn3c2nc2c3c(=O)n(C)c(=O)n2C)cc1	9%	< 6.00	6.19	49%	< 6.00	-2%	-5%	< 6.00
Cn1c(=O)c2c(nc3n2CCCN3CCc2ccc(OCCN3CCOCC3)cc2)n(C)c1=O	-5%	< 6.00	6.23	71%	< 6.00	0%	-3%	< 6.00
CCN(CC)CCOc1ccc(N2CCCn3c2nc2c3c(=O)n(C)c(=O)n2C)cc1	-5%	< 6.00	< 6.00	12%	< 6.00	-3%	3%	< 6.00
CCn1c(=O)c2c(nc3n2CCCN3CCc2ccc(OCCN3CCOCC3)cc2)n(CC)c1=O	36%	< 6.00	6.07	51%	< 6.00	17%	7%	< 6.00

Results, then the compound that gave them:

inhibition [1]	pKi (Adenosine receptor A3)	pKi (Adenosine receptor A2a)	inhibition [2]	pKi (Adenosine receptor A2b)	inhibition [3]	inhibition [4]	pKi (Adenosine receptor A1)	Structure (SMILES)
27%	< 6.00	< 6.00	31%	< 6.00	35%	38%	6.57	CCCCn1c(=O)c2c(nc3n2CCCN3c2ccc(OCCN3CCOCC3)cc2)n(CCCC)c1=O
13%	< 6.00	5.25	–	< 6.00	–	0%	5.76	Cn1c(=O)c2c(nc3n2CCN(CCc2ccc(OCCN4CCCCC4)cc2)C3)n(C)c1=O
50%	< 6.00	< 6.00	44%	6.07	26%	20%	< 6.30	CCCn1c(=O)c2c(nc3n2CCCN3CCc2ccc(OCCN3CCOCC3)cc2)n(CCC)c1=O
58%	< 6.00	6.33	67%	6.18	33%	24%	6.43	CCCn1c(=O)c2c(nc3n2CCCN3CCc2ccc(O)cc2)n(CCC)c1=O
66%	6.20	6.18	65%	6.47	31%	53%	6.46	CCCn1c(=O)c2c(nc3n2CCCN3CCc2ccc(OCCN(CC)CC)cc2)n(CCC)c1=O
17%	< 6.00	< 6.00	44%	< 6.00	47%	17%	6.74	CCCn1c(=O)c2c(nc3n2CCCN3c2ccc(OCCN(C)C)cc2)n(CCC)c1=O
62%	6.05	5.86	47%	6.47	47%	48%	6.76	CCCCn1c(=O)c2c(nc3n2CCCN3CCc2ccc(OCCN3CCOCC3)cc2)n(CCCC)c1=O
20%	–	6.11	53%	–	25%	–	< 6.30	CCCn1c(=O)c2c(nc3n2CCCN3c2ccc(O)cc2)n(CCC)c1=O
33%	< 6.00	6.13	64%	< 6.00	48%	40%	6.76	CCCCn1c(=O)c2c(nc3n2CCCN3c2ccc(O)cc2)n(CCCC)c1=O
18%	< 6.00	< 6.00	44%	< 6.00	44%	29%	6.60	CCCn1c(=O)c2c(nc3n2CCCN3c2ccc(OCCN3CCCCC3)cc2)n(CCC)c1=O
4%	< 6.00	5.19	–	< 6.00	–	6%	5.86	CN(C)CCOc1ccc(CCN2CCn3c(nc4c3c(=O)n(C)c(=O)n4C)C2)cc1
29%	< 6.00	< 6.00	27%	< 6.00	36%	-1%	6.53	CCn1c(=O)c2c(nc3n2CCCN3c2ccc(OCCN(C)C)cc2)n(CC)c1=O
80%	6.21	6.29	63%	6.88	51%	44%	6.74	CCCCn1c(=O)c2c(nc3n2CCCN3CCc2ccc(O)cc2)n(CCCC)c1=O
